Experimental findings from ChEMBL document CHEMBL1158537, “Antibacterial activities of aminoglycoside antibiotics-derived cationic amphiphiles. Polyol-modified neomycin B-, kanamycin A-, amikacin-, and neamine-based amphiphiles with potent broad spectrum antibacterial activity” (2010) are described below.

Converted amounts (≈) assume the structure as drawn.

The test system of experiment [1] is Staphylococcus epidermidis. Put plainly: Antibacterial activity against methicillin-resistant Staphylococcus epidermidis ATCC 14990 after 24 hrs by macrobroth dilution method. The format is functional. (In broth dilution the organism is exposed to a series of concentrations in liquid medium.)
The test system of experiment [2] is Stenotrophomonas maltophilia. The experiment is described as follows: Antibacterial activity against Stenotrophomonas maltophilia CAN-ICU 62585 after 24 hrs by macrobroth dilution method. Format: functional. The essentials:
(§1)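 Broth macrodilution was run following CLSI methodology against ATCC reference strains and clinical isolates from the Canadian Intensive Care Unit (CAN-ICU) study, with Gram-positive and Gram-negative organisms tested. The value is the minimum inhibitory concentration, reported in μg/mL.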

The test system of another experiment is Acinetobacter baumannii. Put plainly: Antibacterial activity against Acinetobacter baumannii CAN-ICU 63169 after 24 hrs by macrobroth dilution method. The format is functional. The essentials: as §1
In a further experiment the test system is Klebsiella pneumoniae. Put plainly: Antibacterial activity against Klebsiella pneumoniae ATCC 13883 after 24 hrs by macrobroth dilution method. The following applies: ATCC 13883, 24 h.
Experiment [3] relates to Pseudomonas aeruginosa. Put plainly: Antibacterial activity against Pseudomonas aeruginosa ATCC 27853 after 24 hrs by macrobroth dilution method. The format is functional. The essentials:
as §1

The subject of experiment [4] is Pseudomonas aeruginosa. Put plainly: Antibacterial activity against Pseudomonas aeruginosa CAN-ICU 62308 after 24 hrs by macrobroth dilution method. The format is functional. The essentials:
as §1

Experiment [5] relates to Staphylococcus aureus. Put plainly: Antibacterial activity against Staphylococcus aureus ATCC 29213 after 24 hrs by macrobroth dilution method. Format: functional. The essentials:
(§2)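 Reference strains from the American Type Culture Collection were tested by broth macrodilution following CLSI methodology. The read-out was the minimum inhibitory concentration, reported in μg/mL. The same method was used for the Gram-positive and Gram-negative organisms.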

The subject of experiment [6] is Escherichia coli. The experiment is described as follows: Antibacterial activity against gentamicin-resistant Escherichia coli ATCC 6174 after 24 hrs by macrobroth dilution method. The format is functional. The essentials: as §2
Experiment [7] deals with Staphylococcus epidermidis. The experiment is described as follows: Antibacterial activity against Staphylococcus epidermidis […] after 24 hrs by macrobroth dilution method. Format: functional. The essentials: as §1
Experiment [8] deals with Escherichia coli. The experiment is described as follows: Antibacterial activity against Escherichia coli CAN-ICU 63074 after 24 hrs by macrobroth dilution method. The format is functional. The essentials:
as §1

In experiment [9] the test system is Escherichia coli. Put plainly: Antibacterial activity against Escherichia coli ATCC 25922 after 24 hrs by macrobroth dilution method. The format is functional. The essentials:
as §2

Another experiment concerns Streptococcus pneumoniae. The experiment is described as follows: Antibacterial activity against Streptococcus pneumoniae ATCC 49619 after 24 hrs by macrobroth dilution method. Format: functional. The essentials:
as §1

Experiment [10] deals with Staphylococcus aureus. The experiment is described as follows: Antibacterial activity against methicillin-resistant Staphylococcus aureus ATCC 33592 after 24 hrs by macrobroth dilution method. Format: functional. The essentials:
as §2

As a reminder, the MIC is the least concentration at which growth counts as inhibited. Regarding `NC[C@@H]1O[C@@H](O[C@H]2[C@H](O)[C@@H](O[C@H]3O[C@H](CO)[C@@H](O)[C@H](N)[C@H]3O)[C@H](N)C[C@@H]2N)[C@@H](O)[C@H](O)[C@H]1O` [KANAMYCIN A], the MIC was 128 µg/mL (≈ 264 µM) in [1] (ATCC 14990, 24 h); more than 512 µg/mL in [2] (CAN-ICU 62585, 24 h); 32 µg/mL (≈ 66 µM) in the experiment with Acinetobacter baumannii (CAN-ICU 63169, 24 h); 1 µg/mL (≈ 2.06 µM) in the experiment on Klebsiella pneumoniae; more than 512 µg/mL in the experiment with Pseudomonas aeruginosa [3] (ATCC 27853, 24 h); more than 512 µg/mL with Pseudomonas aeruginosa [4] (CAN-ICU 62308, 24 h). Further, the MIC with Staphylococcus aureus [5] (ATCC 29213, 24 h) was found to be 4 µg/mL (≈ 8.26 µM); in the experiment with Escherichia coli [6] (ATCC 6174, 24 h), 16 µg/mL (≈ 33 µM); in experiment [7], 2 µg/mL (≈ 4.13 µM); in the experiment on Escherichia coli [8] (CAN-ICU 63074, 24 h) it was 32 µg/mL (≈ 66 µM); in the experiment with Escherichia coli [9] (ATCC 25922, 24 h) it was 8 µg/mL (≈ 16.5 µM); in the experiment on Streptococcus pneumoniae (ATCC 49619, 24 h), 8 µg/mL (≈ 16.5 µM). The same compound showed an MIC with Staphylococcus aureus [10] (ATCC 33592, 24 h) of more than 512 µg/mL.

On to `NC[C@H]1O[C@H](O[C@H]2[C@H](OC(=O)Nc3ccccc3)[C@@H](O[C@H]3O[C@H](COC(=O)Nc4ccccc4)[C@@H](OC(=O)Nc4ccccc4)[C@H](N)[C@H]3OC(=O)Nc3ccccc3)[C@H](N)C[C@@H]2N)[C@H](OC(=O)Nc2ccccc2)[C@@H](OC(=O)Nc2ccccc2)[C@@H]1OC(=O)Nc1ccccc1.O=C(O)C(F)(F)F`, for which the MIC is 8 µg/mL in experiment [1] (ATCC 14990, 24 h); more than 256 µg/mL in [2] (CAN-ICU 62585, 24 h); more than 256 µg/mL in the experiment with Acinetobacter baumannii (CAN-ICU 63169, 24 h); more than 256 µg/mL against Klebsiella pneumoniae; more than 256 µg/mL in the experiment on Pseudomonas aeruginosa [3] (ATCC 27853, 24 h); more than 256 µg/mL against Pseudomonas aeruginosa [4] (CAN-ICU 62308, 24 h). The MIC in the experiment on Staphylococcus aureus [5] (ATCC 29213, 24 h) is 32 µg/mL; against Escherichia coli [6] (ATCC 6174, 24 h), more than 256 µg/mL; in [7] it was 4 µg/mL; in the experiment on Escherichia coli [8] (CAN-ICU 63074, 24 h) it was more than 256 µg/mL; in the experiment with Escherichia coli [9] (ATCC 25922, 24 h), more than 256 µg/mL; with Streptococcus pneumoniae (ATCC 49619, 24 h), 64 µg/mL. The lowest concentration to inhibit growth in the experiment on Staphylococcus aureus [10] (ATCC 33592, 24 h) (MIC) was 32 µg/mL.

Take `NC[C@H]1OC(O[C@H]2[C@H](OCc3ccc(Cl)cc3)[C@@H](O[C@H]3O[C@H](COCc4ccc(Cl)cc4)[C@@H](OCc4ccc(Cl)cc4)[C@H](N)[C@H]3OCc3ccc(Cl)cc3)[C@H](N)C[C@@H]2N)[C@H](OCc2ccc(Cl)cc2)[C@@H](OCc2ccc(Cl)cc2)[C@@H]1OCc1ccc(Cl)cc1.O=C(O)C(F)(F)F` (some centres undefined): the minimal inhibitory concentration (MIC) is 16 µg/mL in experiment [1] (ATCC 14990, 24 h); more than 128 µg/mL in [2] (CAN-ICU 62585, 24 h); more than 128 µg/mL with Acinetobacter baumannii (CAN-ICU 63169, 24 h); more than 128 µg/mL in the experiment on Klebsiella pneumoniae; more than 128 µg/mL against Pseudomonas aeruginosa [3] (ATCC 27853, 24 h); more than 128 µg/mL in the experiment with Pseudomonas aeruginosa [4] (CAN-ICU 62308, 24 h). The MIC amounted to 32 µg/mL in the experiment on Staphylococcus aureus [5] (ATCC 29213, 24 h); 128 µg/mL against Escherichia coli [6] (ATCC 6174, 24 h); 32 µg/mL in experiment [7]; 64 µg/mL with Escherichia coli [8] (CAN-ICU 63074, 24 h); 128 µg/mL in the experiment with Escherichia coli [9] (ATCC 25922, 24 h); 64 µg/mL with Streptococcus pneumoniae (ATCC 49619, 24 h). Besides, the MIC in the experiment on Staphylococcus aureus [10] (ATCC 33592, 24 h) amounted to 32 µg/mL.

As to `CC(C)(C)c1ccc(COC[C@H]2O[C@@H](O[C@@H]3[C@@H](OCc4ccc(C(C)(C)C)cc4)[C@H](N)C[C@H](N)[C@H]3O[C@H]3O[C@H](CN)[C@@H](OCc4ccc(C(C)(C)C)cc4)[C@H](OCc4ccc(C(C)(C)C)cc4)[C@H]3N)[C@H](OCc3ccc(C(C)(C)C)cc3)[C@@H]2O[C@H]2O[C@@H](CN)[C@@H](OCc3ccc(C(C)(C)C)cc3)[C@H](OCc3ccc(C(C)(C)C)cc3)[C@H]2N)cc1.O=C(O)C(F)(F)F`, the MIC is 64 µg/mL in experiment [1] (ATCC 14990, 24 h); more than 128 µg/mL in experiment [2] (CAN-ICU 62585, 24 h); more than 128 µg/mL with Acinetobacter baumannii (CAN-ICU 63169, 24 h); more than 128 µg/mL with Klebsiella pneumoniae; 256 µg/mL in the experiment with Pseudomonas aeruginosa [3] (ATCC 27853, 24 h); 128 µg/mL in the experiment with Pseudomonas aeruginosa [4] (CAN-ICU 62308, 24 h). Also, the MIC came out at 128 µg/mL against Staphylococcus aureus [5] (ATCC 29213, 24 h); 128 µg/mL against Escherichia coli [6] (ATCC 6174, 24 h); 64 µg/mL in experiment [7]; 128 µg/mL in the experiment on Escherichia coli [8] (CAN-ICU 63074, 24 h); 128 µg/mL in the experiment with Escherichia coli [9] (ATCC 25922, 24 h); 256 µg/mL in the experiment with Streptococcus pneumoniae (ATCC 49619, 24 h). Besides, the MIC against Staphylococcus aureus [10] (ATCC 33592, 24 h) came to 128 µg/mL.

On to GENTAMICIN, for which the MIC in experiment [1] is 32 µg/mL; in [2], more than 512 µg/mL; against Acinetobacter baumannii it was 128 µg/mL; in the experiment on Pseudomonas aeruginosa [3] it was 8 µg/mL; against Pseudomonas aeruginosa [4] it was 128 µg/mL; against Staphylococcus aureus [5] it was 1 µg/mL. Also, the MIC was found to be 128 µg/mL with Escherichia coli [6]; 0.25 µg/mL in [7]; 8 µg/mL in the experiment on Escherichia coli [8]; 1 µg/mL with Escherichia coli [9]; 4 µg/mL with Streptococcus pneumoniae; 2 µg/mL against Staphylococcus aureus [10].
